# KDM4C inh: inhibitors of GASC-1 (KDM4C) histone demethylase, primary screen, biochemical, single concentration HTS; inhibition, % at 12.5 µM; GST-KDM4C 2-372, H3K9me3 peptide, LANCE TR-FRET; AID 720574, 2013; 0.15% of 96,000 active;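 active = mean replicate inhibition above about 25%, with at least 55% of replicates also reaching it, limit read from the data, passing the limit was not always enough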
#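 Compound: one test concentration per compound; Material: GST-GASC-1 enzyme fragment 2-372; Amount: GASC-1 enzyme at 10 nM final in reaction; Also added: H3K9me3 peptide substrate, Fe(II), 2-oxoglutarate; Technique: LANCE TR-FRET; Times: 30 min demethylation and 1 h detection at room temperature.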
# Pf Dd2 inh: P. falciparum Dd2 growth inhibitors, primary screen, SYBR Green fluorescence, single dose replicates; 72 h; stronger effect = lower value; activity change, % at 10 µM; 2.3% of 94,000 active; AID 1159554, 2015; in the data active = activity change below about -80%
# IDH1 mut inh: inhibitors of IDH1 R132H reductase, primary screen, biochemical, plate reader, single point; inhibition, % at 10 µM; diaphorase/resazurin fluorescence, 60 min; AID 624101, 2012; 0.18% of 70,000 active; in the data active = inhibition above about 34%;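 note: 0% = DMSO and 100% = no enzyme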
# Target sequence (O75874 whole entry R132H): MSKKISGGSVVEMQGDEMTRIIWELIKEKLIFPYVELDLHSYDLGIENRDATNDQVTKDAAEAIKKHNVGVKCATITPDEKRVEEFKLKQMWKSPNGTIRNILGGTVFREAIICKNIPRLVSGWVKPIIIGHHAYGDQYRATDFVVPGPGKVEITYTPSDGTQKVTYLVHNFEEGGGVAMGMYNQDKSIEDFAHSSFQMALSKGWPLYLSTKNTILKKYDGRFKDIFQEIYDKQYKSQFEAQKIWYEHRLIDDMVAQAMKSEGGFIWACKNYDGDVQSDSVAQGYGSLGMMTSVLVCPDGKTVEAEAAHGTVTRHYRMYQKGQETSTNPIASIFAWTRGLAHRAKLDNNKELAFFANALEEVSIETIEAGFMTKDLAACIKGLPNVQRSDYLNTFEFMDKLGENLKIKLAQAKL
# The depositor's hits bear a star; ? = inconclusive; . = not tested or not shown. The full list was thinned out, with hits kept by preference.
SMILES,KDM4C inh,Pf Dd2 inh,IDH1 mut inh
COc1cccc(NC(=O)N(C)C[C@@H]2Oc3cc(C#Cc4ccncc4)ccc3S(=O)(=O)N([C@@H](C)CO)C[C@@H]2C)c1,-1.5,-79.2,.
CC(C)NC(=O)N(C)C[C@H]1Oc2ncc(-c3ccc(C(=O)N(C)C)cc3)cc2C(=O)N([C@@H](C)CO)C[C@@H]1C,1.6,8.6,-0.4
CCCN(C)C[C@H]1OCCCC[C@H](C)Oc2ccc(NS(=O)(=O)c3cccs3)cc2C(=O)N([C@H](C)CO)C[C@H]1C,1.9,?,.
C[C@H](CO)N1C[C@H](C)[C@@H](CN(C)C(=O)Nc2cccc3ccccc23)OCCCC[C@H](C)Oc2ccc(NC(=O)C3CCCCC3)cc2C1=O,-4.2,-75.3,-3.7
COc1ccc(S(=O)(=O)Nc2ccc3c(c2)C(=O)N([C@@H](C)CO)C[C@H](C)[C@@H](CN(C)Cc2ccc(C(=O)Nc4ccccc4N)cc2)O3)cc1,-2.6,-56.0,.
C[C@@H]1CCCCO[C@H](CN(C)S(=O)(=O)c2ccc(Cl)cc2)[C@H](C)CN([C@H](C)CO)C(=O)c2cc(NS(=O)(=O)c3cn(C)cn3)ccc2O1,-0.6,-55.8,4.6
O=C1CN(Cc2ccc(F)cc2)C[C@@H]2[C@@H](c3ccc(Br)cc3)[C@@H](CO)N12,-2.8,38.5,.
C[C@@H]1CCCCO[C@H](CN(C)C(=O)Nc2cccc3ccccc23)[C@H](C)CN([C@@H](C)CO)C(=O)c2cc(NC(=O)Nc3ccc4c(c3)OCO4)ccc2O1,-2.2,-82.8*,.
CCCN(C)C[C@H]1OCCCC[C@@H](C)Oc2ccc(NS(=O)(=O)c3cccs3)cc2C(=O)N([C@@H](C)CO)C[C@@H]1C,3.2,-90.4*,.
COc1cccc(NC(=O)N2[C@@H](CO)[C@@H](c3ccccc3)[C@@H]2CNCC(C)C)c1,-1.5,-81.2*,.
N#C[C@H]1[C@@H](c2ccc(C#CC3CCCC3)cc2)[C@@H](CO)N1S(=O)(=O)Cc1ccccc1,0.8,-88.9*,-0.4
COc1cccc(C#Cc2ccc([C@@H]3[C@@H](CO)N(C(=O)C4CCCC4)[C@H]3C#N)cc2)c1,-2.5,-83.4*,.
C[C@H]1CN([C@@H](C)CO)C(=O)c2cc(NC(=O)CCCN(C)C)ccc2O[C@@H]1CN(C)S(=O)(=O)c1ccc(F)cc1,-0.6,10.0,0.0
C[C@H]1CN([C@@H](C)CO)C(=O)Cc2cc(NC(=O)Nc3ccc4c(c3)OCO4)ccc2O[C@@H]1CN(C)Cc1ccc(Oc2ccccc2)cc1,0.5,-35.7,0.6
CCCNC(=O)N1C[C@@H](O)COC[C@@H]2O[C@H](CC(=O)NCCCN3CCOCC3)CC[C@H]21,2.2,1.7,.
C[C@H](CO)N1C[C@H](C)[C@@H](CN(C)C(=O)Nc2cccc3ccccc23)Oc2ccc(NC(=O)Nc3ccc(C(F)(F)F)cc3)cc2CC1=O,-0.6,-84.8*,1.2
CN1C(=O)c2cc(NC(=O)Nc3ccccc3Cl)ccc2OC[C@@H]2O[C@@H](CC(=O)O)CC[C@H]21,2.3,1.2,.
COc1ccc2c3c([nH]c2c1)[C@H](CO)N(S(C)(=O)=O)CC31CCN(C(=O)Cc2cccnc2)CC1,-0.6,-42.9,.
COc1ccc2c3c([nH]c2c1)[C@H](CO)N(C(=O)C1CCC1)CC31CCN(Cc2nccs2)CC1,-2.0,-74.7,.
CO[C@@H]1CN(C)C(=O)c2ccc(NC(=O)c3nc4ccccc4s3)cc2OC[C@@H](C)N(Cc2cccnc2)C[C@H]1C,-2.8,-90.1*,.
C[C@@H]1CN([C@@H](C)CO)C(=O)c2cc(-c3ccc(C(=O)N(C)C)cc3)cnc2O[C@H]1CN(C)C(=O)C1CC1,0.1,17.7,-0.2
CC(C)c1cc(Br)ccc1NC(=O)CSc1n[nH]c(-c2ccc(Cl)cc2)n1,.,.,0.6
C[C@H](CO)N1C[C@H](C)[C@@H](CN(C)CC2CC2)Oc2ccc(NC(=O)Nc3cccc4ccccc34)cc2CC1=O,0.3,-86.3*,0.0
COc1ccc2c3c(n(C)c2c1)[C@H](CO)NCC31CCN(Cc2ccccc2F)CC1,0.2,?,.
Cc1ccc(S(=O)(=O)N(C)C[C@@H]2OCCCC[C@@H](C)Oc3ccc(NC(=O)Cc4ccccc4)cc3C(=O)N([C@@H](C)CO)C[C@@H]2C)cc1,-0.2,-79.8,0.3
SMILES,KDM4C inh,Pf Dd2 inh,IDH1 mut inh
CC=Cc1ccc2n(c1=O)C[C@H]1[C@H](CO)[C@@H](C(=O)N(C)C)[C@@H]2N1C(=O)c1ccccc1 (mixture of isomers),0.6,-2.3,.
C[C@@H]1CCCCO[C@H](CN(C)C(=O)Nc2ccc(F)cc2)[C@H](C)CN([C@@H](C)CO)C(=O)c2cc(NS(=O)(=O)c3ccccc3)ccc2O1,2.1,-91.5*,-1.1
C[C@@H]1CCCCO[C@H](CN(C)CC2CC2)[C@H](C)CN([C@H](C)CO)C(=O)c2cc(NS(=O)(=O)c3ccc(F)cc3)ccc2O1,2.2,-67.9,1.3
CO[C@@H]1CN(C)C(=O)c2ccc(NC(=O)c3ccccc3F)cc2OC[C@H](C)N(CC2CC2)C[C@H]1C,1.7,-21.7,-0.4
C/C=C/c1ccc([C@H]2[C@@H](CO)N(CC3CCCC3)C23CN(C(=O)CC)C3)cc1,-0.8,-26.9,.
C[C@H]1CCCCO[C@H](CN(C)C(=O)Nc2ccc(C(F)(F)F)cc2)[C@@H](C)CN([C@@H](C)CO)C(=O)c2cc(NC(=O)Nc3ccccc3)ccc2O1,-0.7,-83.2*,-4.6
O=C1c2cccc3cccc(c23)C(=O)N1CCN1CCN(C(=S)Nc2cccc(S(=O)(=O)C(F)F)c2)CC1,.,.,0.4
C[C@H](CO)N1C[C@H](C)[C@H](CN(C)Cc2ccc(C(=O)O)cc2)Oc2c(NC(=O)Nc3cccc4ccccc34)cccc2C1=O,0.9,-3.5,.
CS(=O)(=O)N1[C@@H]2c3ccc(C4=CCCCC4)c(=O)n3C[C@@H]2[C@@H](CO)[C@@H]1C(=O)NCc1ccncc1,-0.6,2.6,.
COc1ccc(S(=O)(=O)Nc2ccc3c(c2)C(=O)N([C@@H](C)CO)C[C@H](C)[C@H](CN(C)C(=O)Nc2cccc4ccccc24)OCCCC[C@H](C)O3)cc1,-1.3,-86.2*,-2.1
O=C(Nc1ccc(F)cc1)N[C@@H]1CC[C@H](CCNS(=O)(=O)c2ccccc2F)O[C@@H]1CO,8.1,.,0.2
O=C(Nc1ccc(F)cc1)N1CCCCN2[C@H](C1)[C@H](c1ccc(C#Cc3ccccc3)cc1)[C@@H]2CO,-3.2,-89.4*,.
C[C@@H]1CCCCO[C@@H](CN(C)Cc2ccncc2)[C@@H](C)CN([C@H](C)CO)C(=O)c2cc(NC(=O)CCCCCC(=O)Nc3ccccc3N)ccc2O1,-0.5,-36.9,0.1
CNC(=O)C[C@H]1CC[C@H]2[C@@H](COc3ccc(NC(=O)c4cnccn4)cc3C(=O)N2C)O1,0.2,7.5,.
C[C@@H]1CN([C@H](C)CO)C(=O)c2cc(NS(C)(=O)=O)ccc2O[C@@H](C)CCCCO[C@H]1CN(C)Cc1ccc(Cl)c(Cl)c1,0.0,-51.8,.
CCCN(C)C[C@H]1Oc2cc(-c3ccccc3OC)ccc2S(=O)(=O)N([C@@H](C)CO)C[C@H]1C,0.1,-32.1,-0.3
Cc1ccc(S(=O)(=O)Nc2ccc3c(c2)C(=O)N([C@H](C)CO)C[C@@H](C)[C@@H](CN(C)S(=O)(=O)c2ccc(Cl)cc2)OCCCC[C@@H](C)O3)cc1,0.3,-85.0*,0.5
COc1ccc(NC(=O)N(C)C[C@H]2OCCCC[C@H](C)Oc3ccc(NC(=O)Nc4cccc5ccccc45)cc3C(=O)N([C@H](C)CO)C[C@H]2C)cc1,-0.4,-85.5*,.

# From PubChem BioAssay
